One data set deals with MCF7 cells. In words: MTT cytotoxicity assay, MCF7 cells. The class given is cell-based, human. Put shortly:
(§1)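 Cells seeded at 4000–7000 per well in 10% FBS medium. Lines were grown at 37°C, 5% CO2: MCF-7, LM3–3, BT-20 and BT-474 in DMEM/10% FBS; MDA-MB-468 in RPMI 1640/5% FBS; SUM159PT in Ham's F-12/5% FBS with insulin and hydrocortisone. At 70–80% confluence, test compound was added at 0.2–1000 nM for 72 h, then MTT. Viability relative to untreated cells; IC50 from Hill-slope fit.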
For orientation: Tetrazolium dyes change colour on reduction, which living cells bring about.

Data set [1] addresses DNA-bound ER/SRC-3/P300 complex (Homo sapiens, UniProt Q9Y6Q9). Kind of data set: Biotinylated ERE pull-down assay. The class given is biochemical. An outline of the steps:
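Baculovirus-expressed, affinity-purified His-SRC-3-flag was incubated with test compound or vehicle for 30 min on ice, 0.1 μg protein. Then 0.1 μg recombinant ERα and His-p300 and an ERE-containing DNA oligo were added with 1 μM 17-β estradiol for 1 h on ice. The ER complex was pulled down and bound SRC-3 and p300 quantified by western blot.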

The conditions of data set [2]: mice; cited from earlier work.
For a further data set, the system named is LNCaP cells. In words: LNCaP xenograft mouse model. It is filed as in vivo, SCID mice. Put shortly: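 1×10^7 LNCaP cells were implanted subcutaneously on both sides of the back of male SCID mice. Daily 10 mg/kg i.p. dosing or vehicle started 4 weeks after inoculation and ran for 4 weeks. Tumor size (length × width × width/2) measured weekly. Survival endpoint was tumor diameter of 3.0 cm. Ki67, cleaved caspase 3 and CD31 IHC on tumor sections at the end of treatment.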

Data set [3] is described as follows: Maximum tolerated dose / tolerability in mice. It is filed as in vivo.
A further data set addresses hERG (Homo sapiens, UniProt Q12809). It is filed as cell-based.
Data set [4] relates to seven human cancer cell lines known to overexpress SRC-3. Kind of data set: MTT cytotoxicity, panel of seven human cancer cell lines. It is filed as cell-based. The settings on record: read-out: IC50 values across the cancer cell lines. Put shortly:
as §1

In data set [5] the test system is mouse primary hepatocytes. Kind of data set: MTT cytotoxicity assay, mouse primary hepatocytes. The class given is cell-based. Conditions: for pIC50: Mus musculus, Hepatocyte; for toxicity in mouse primary hepatocytes: up to 1000 nM. An outline of the steps:
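Primary hepatocytes were isolated by collagenase perfusion from an adult female CD-1 mouse. They were maintained in M199 medium with 10% FBS at 37°C, 5% CO2.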

Another data set has as its system AR-PDX tumor cells 118b. In words: Intra-femoral bone metastasis mouse model of prostate cancer. It is filed as in vivo, SCID mice. The settings on record: 10 mg/kg/day i.p., four weeks; for reduction in femur volume compared to vehicle: CT imaging. Put shortly:
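1 × 10^5 AR-PDX 118b cells were injected […] into male SCID mice aged 8–9 weeks. Two weeks later, n=9 per group received vehicle or 10 mg/kg/day i.p. for 4 weeks; x-ray imaging every two weeks. Femurs were collected at the end. CT 3D reconstruction was done on 5 femurs per group, plus histology; tumor/femur area ratio. Left femur as negative control.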

A further data set can be described thus: Water solubility. The class given is physicochemical.
The nature of another data set: Percentage of free drug. The class given is in vitro ADME.
A short description of data set [6]: Full pharmacokinetic profile, IV and oral, CD-1 mice. The class given is in vivo. The settings on record: male, CD-1, mouse, plasma; for Cmax: po, 10 mg/kg. An outline of the steps:
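Male mice, 6 weeks, n=3 per route. Test compound in 20% DMSO, 16% PEG, 4% dextrose in PBS: IV 1 mg/kg (0.5 mg/mL) or oral gavage 10 mg/kg (1 mg/mL). 10 μL blood taken from 2 or 15 min to 48 h. Plasma measured by LC-MS/MS against 0.5–1000 ng/mL calibration standards with four QC levels. Non-compartmental extravascular PK fit.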

A short description of data set [7]: Stability in human plasma. The class given is in vitro ADME. The settings on record: Fig S2.
The next data set relates to PANC-1-shSRC-3.1 cells. Kind of data set: MTT viability, SRC-3 knock-down cells shSRC-3.1. It is filed as cell-based, human. The settings on record: PANC-1 shSRC-3.1 and shSRC-3.2 vs control/parental cells. Put shortly:
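SRC-3 was stably knocked down in PANC-1 cells with lentiviral shRNAs (shSRC-3.1, shSRC-3.2; shCtrl control), and SRC-3 levels were checked by western blot. Cells were treated with varying doses of test compound for 72 h and viability read by MTT. The IC50 of knock-down cells was compared with that of control cells to give the fold change.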

The subject of the next data set is Panc-1-Luc cells. Kind of data set: Orthotopic Panc-1 PDAC mouse model. The class given is in vivo, SCID mice. The settings on record: 10 mg/kg i.p. once per day, 8 weeks, orthotopic PDAC mice. An outline of the steps:
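0.5×10^6 Panc-1-Luc cells were implanted orthotopically in the pancreas of male SCID mice aged 8 weeks. Mice were randomized by luciferase imaging (n=5 per group). From day 8, test compound 10 mg/kg i.p. or vehicle was given daily. Luciferase imaging and body weight were recorded weekly; tumors harvested at day 63.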

The next data set has as its system MDA-MB-468 cells. In words: Wash-out experiment in MDA-MB-468 cell line. The settings on record: drug washed out with PBS, total incubation 72 h, MTT. The class given is cell-based, human. Put shortly: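 MDA-MB-468 cells were grown in RPMI 1640 with 5% FBS. They were exposed to test compound for varying durations, washed with PBS, and kept in culture to a total of 72 h. Viability was read by MTT, and EC50 and EC90 were derived for each exposure time.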

The test system of data set [8] is 78 targets, including GPCRs, ion channel, receptors, kinase, enzymes and transporters. Kind of data set: SafetyScreen panel against 78 targets. The settings on record: at 10 μM. Put shortly:
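Commercial off-target safety panel covering GPCR (calcium flux agonist/antagonist, cAMP), ion channel (hERG blocker) and non-kinase enzyme assays. Test compound was screened at 10 μM, with RC50 values determined for interacting targets.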

For data set [9], the system named is prostate cancer PDX organoids. Kind of data set: Inhibition assay in prostate cancer PDX organoids. It is filed as cell-based, human. The settings on record: 2 weeks treatment. An outline of the steps:
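Tumors grown in SCID mice were digested with collagenase I and III to single cells. 20000 cells were embedded in collagen gel, set 20 min at 37°C, then cultured overnight at 37°C, 5% CO2. Test compound or vehicle given for 14 days, at least 5 wells per dose. Organoids imaged and counted on day 14; Student t test.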

Setting [10] is: cytotoxicity to MCF7 cells, MTT assay, 72 h, mean of triplicate.

pIC50: −log10 of the molar value. Converted amounts (≈) assume the structure as drawn. “And” between values parts separate entries of the source, which are not always exact repeats. Equal values may be shown once. Read-outs that look alike come from different tables or passages of the source.

Chain of DNA-bound ER/SRC-3/P300 complex (Q9Y6Q9 whole entry, one chain of several): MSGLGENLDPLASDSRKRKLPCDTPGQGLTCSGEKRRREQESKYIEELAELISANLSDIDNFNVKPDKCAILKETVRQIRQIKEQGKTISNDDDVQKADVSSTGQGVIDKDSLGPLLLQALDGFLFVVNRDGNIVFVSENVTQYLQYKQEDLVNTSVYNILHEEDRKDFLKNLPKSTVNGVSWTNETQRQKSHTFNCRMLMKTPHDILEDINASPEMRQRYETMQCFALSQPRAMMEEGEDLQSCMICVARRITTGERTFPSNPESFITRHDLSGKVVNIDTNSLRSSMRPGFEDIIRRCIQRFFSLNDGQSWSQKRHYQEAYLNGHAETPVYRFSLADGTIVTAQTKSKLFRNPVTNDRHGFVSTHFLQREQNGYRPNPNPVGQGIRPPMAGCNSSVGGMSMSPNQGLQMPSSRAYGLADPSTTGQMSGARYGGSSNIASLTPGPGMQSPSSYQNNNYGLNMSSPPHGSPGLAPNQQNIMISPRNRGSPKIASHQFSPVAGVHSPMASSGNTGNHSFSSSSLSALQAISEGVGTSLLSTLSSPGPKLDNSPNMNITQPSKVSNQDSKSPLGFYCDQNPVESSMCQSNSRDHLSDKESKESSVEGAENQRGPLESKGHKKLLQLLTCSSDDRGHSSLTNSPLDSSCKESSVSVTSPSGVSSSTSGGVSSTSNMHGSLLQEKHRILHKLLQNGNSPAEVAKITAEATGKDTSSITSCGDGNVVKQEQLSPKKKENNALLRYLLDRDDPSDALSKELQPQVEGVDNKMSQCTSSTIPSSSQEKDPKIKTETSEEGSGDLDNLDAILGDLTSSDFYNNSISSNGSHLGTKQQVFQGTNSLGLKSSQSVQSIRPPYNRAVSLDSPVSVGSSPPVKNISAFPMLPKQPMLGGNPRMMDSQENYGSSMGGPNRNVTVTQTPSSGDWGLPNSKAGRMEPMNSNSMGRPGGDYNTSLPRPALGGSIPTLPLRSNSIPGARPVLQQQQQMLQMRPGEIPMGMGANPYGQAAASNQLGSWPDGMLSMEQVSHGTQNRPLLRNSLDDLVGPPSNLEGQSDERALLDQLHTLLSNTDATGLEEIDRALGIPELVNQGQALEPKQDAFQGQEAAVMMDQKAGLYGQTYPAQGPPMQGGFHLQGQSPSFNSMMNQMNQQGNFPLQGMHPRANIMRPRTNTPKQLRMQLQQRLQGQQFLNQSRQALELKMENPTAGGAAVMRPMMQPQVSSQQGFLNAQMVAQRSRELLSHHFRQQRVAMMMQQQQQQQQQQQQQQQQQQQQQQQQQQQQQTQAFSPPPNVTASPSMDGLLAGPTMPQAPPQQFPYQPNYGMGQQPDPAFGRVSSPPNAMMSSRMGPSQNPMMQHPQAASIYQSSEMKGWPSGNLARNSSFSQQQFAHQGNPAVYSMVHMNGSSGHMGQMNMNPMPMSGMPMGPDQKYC
Chain of hERG (Q12809 whole entry): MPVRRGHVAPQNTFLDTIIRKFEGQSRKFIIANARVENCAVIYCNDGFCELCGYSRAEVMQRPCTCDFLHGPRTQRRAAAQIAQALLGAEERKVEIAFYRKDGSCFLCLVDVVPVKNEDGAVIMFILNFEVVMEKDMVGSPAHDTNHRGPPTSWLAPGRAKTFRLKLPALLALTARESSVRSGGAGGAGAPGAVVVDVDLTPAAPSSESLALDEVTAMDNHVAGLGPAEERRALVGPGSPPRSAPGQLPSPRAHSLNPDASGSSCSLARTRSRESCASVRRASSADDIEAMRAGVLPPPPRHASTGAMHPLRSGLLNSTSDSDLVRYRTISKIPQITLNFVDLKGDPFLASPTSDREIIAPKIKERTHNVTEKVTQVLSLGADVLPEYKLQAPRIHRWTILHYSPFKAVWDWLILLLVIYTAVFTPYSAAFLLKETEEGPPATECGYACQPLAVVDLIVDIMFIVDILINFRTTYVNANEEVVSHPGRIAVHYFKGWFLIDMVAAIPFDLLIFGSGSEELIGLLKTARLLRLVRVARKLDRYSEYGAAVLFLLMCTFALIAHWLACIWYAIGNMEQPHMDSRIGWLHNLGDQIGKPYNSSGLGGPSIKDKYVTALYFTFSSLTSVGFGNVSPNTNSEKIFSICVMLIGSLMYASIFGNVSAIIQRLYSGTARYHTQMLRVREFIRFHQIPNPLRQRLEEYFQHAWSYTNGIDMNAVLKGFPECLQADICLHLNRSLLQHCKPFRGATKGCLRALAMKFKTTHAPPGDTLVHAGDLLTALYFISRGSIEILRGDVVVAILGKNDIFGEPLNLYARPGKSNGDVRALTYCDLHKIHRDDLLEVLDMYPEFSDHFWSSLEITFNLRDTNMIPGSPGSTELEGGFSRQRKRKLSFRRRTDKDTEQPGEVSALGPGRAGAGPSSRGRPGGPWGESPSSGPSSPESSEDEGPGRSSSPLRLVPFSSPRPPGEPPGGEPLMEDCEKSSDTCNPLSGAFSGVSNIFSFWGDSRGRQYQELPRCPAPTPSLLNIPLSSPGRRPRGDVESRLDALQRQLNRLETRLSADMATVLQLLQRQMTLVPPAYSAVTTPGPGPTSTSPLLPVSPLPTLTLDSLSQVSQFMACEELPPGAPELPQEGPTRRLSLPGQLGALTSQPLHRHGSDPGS

In the data set with MCF7 cells (setting [10]), “1-(1-methyl-1H-benzo[d]imidazol-2-yl)-3-(pyridin-2-yl)-1H-pyrazol-5-ol [compound 12]” had a pIC50 of less than 6.00.
Molecule “6-((E)-1-(((E)-5,6-dichloro-1-methyl-1,3-dihydro-2H-benzo[d]imidazol-2-ylidene)hydrazineylidene)ethyl)nicotinamide [6g]” gave a pIC50 in the data set with MCF7 cells (setting [10]) of 8.57.
For the molecule “6-((E)-1-(((E)-5,6-difluoro-1-methyl-1,3-dihydro-2H-benzo[d]imidazol-2-ylidene)hydrazineylidene)ethyl)-N-hydroxynicotinamide [6m]”, the negative-log IC50 (pIC50) in the data set with MCF7 cells (setting [10]) was less than 6.00.
In the data set on MCF7 cells (Homo sapiens, MCF7, 72 h), `C/C(=N\NC1Oc2ccccc2N1C)c1ccc(F)cn1` (stereo not drawn) [8a, (E)-2-(2-(1-(5-fluoropyridin-2-yl)ethylidene)hydrazineyl)-3-methyl-2,3-dihydrobenzo[d]oxazole] showed a pIC50 of less than 6.00. The “effect on the ER complex” value in [1] (at 1.5 μM) was “did not affect the ER complex”.
In the case of `C/C(=N\Nc1nc2ccccc2n1C)c1ccccn1` [SI-2], the plasma half-life in [2] was 1 h and ~ 1 h.
`C/C(=N\Nc1nc2cc(F)c(F)cc2n1C)c1ncccn1` [SI-10, (E)-5,6-difluoro-1-methyl-2-(((E)-1-(pyrimidin-2-yl)ethylidene)hydrazineylidene)-2,3-dihydro-1H-benzo[d]imidazole]: the mouse survival result in the data set with LNCaP cells (10 mg/kg i.p. once per day, 3.0 cm tumor diameter endpoint) is reported as “significantly prolonged”. Further, in the data set on LNCaP cells (IHC at end of treatment, vehicle 2%), the “cleaved caspase 3 positive tumor cells” value is “Approximately 10%”. Also, the “Ki67 positive cells in tumors” value with LNCaP cells (IHC at end of treatment, vehicle more than 50% positive) is recorded as “significantly lower”. The body weight result in data set [3] (50 mg/kg or 100 mg/kg, once per day, 4 weeks) is “did not cause any loss of body weight”. In [3] (oral administration up to 100 mg/kg (highest dose tested)), the acute tolerability entry is given as “did not cause appreciable stress”. The hERG inhibition entry on hERG (at 30 μM) was “did not show appreciable hERG inhibition”. Moreover, the pIC50 in data set [4] was 7.49 to 9.00. In addition, in data set [5], the pIC50 is less than 6.00 and the “toxicity in mouse primary hepatocytes” value is recorded as “did not observe any toxicity”. Further, in the data set with AR-PDX tumor cells 118b, the “decrease of ratio of tumor area to femur area” value is recorded as “over 50%” and the “reduction in femur volume compared to vehicle” value is greater than 55%. This molecule also showed a solubility in “Water solubility” of 22.8 µM (≈ 6.89 µg/mL). Besides, in “Percentage of free drug”, the “percentage of free drug” value came to 6.6%. Moreover, the area under the curve AUC(0-t) in data set [6] (iv, 1 mg/kg) was 0.29 µM·h. The molecule further had a peak concentration (Cmax) in data set [6] of 1140 nM. In data set [7], the “stability in human plasma” value is recorded as “excellent stability”.
`C/C(=N\N=c1/[nH]c2cc(F)c(F)cc2n1C)c1ccc(F)cn1` [SI-12, (E)-5,6-difluoro-2-(((E)-1-(5-fluoropyridin-2-yl)ethylidene)hydrazineylidene)-1-methyl-2,3-dihydro-1H-benzo[d]imidazole]: the “fold reduction of potency in SRC-3 knock-down cells vs control cells” value with PANC-1-shSRC-3.1 cells is given as “approximately 5 fold”. Moreover, the “fold reduction of potency in SRC-3 knock-down cells vs control cells” value in the data set with PANC-1-shSRC-3.1 cells (listed as SI-12 (6c)) is 4.7 ~5.8 fold. In addition, the hERG inhibition result at hERG (at 10 μM) is “moderate hERG inhibition”. Further, in data set [5], the negative logarithm of the IC50 (pIC50) is less than 6.00 and the “toxicity in mouse primary hepatocytes” value is reported as “did not observe any toxicity”. For the same molecule, in the data set on AR-PDX tumor cells 118b, the “decrease of ratio of tumor area to femur area” value is on record as “over 50%” and the “reduction in femur volume compared to vehicle” value is recorded as greater than 55%. The “recruitment of SRC-3 and p300 in the ER complex” value in data set [1] (at 0.15 μM, SRC-3 protein 0.13 μM) is on record as “significantly decreased”. In addition, in the data set “Water solubility”, the solubility was determined as 3.8 µM (≈ 1.21 µg/mL). Besides, the body weight entry with Panc-1-Luc cells was “did not cause any mice body weight change”. The “percentage of free drug” value in “Percentage of free drug” worked out at 2.2%. Moreover, in data set [6] (iv, 1 mg/kg), the area under the curve AUC(0-t) came out at 2.31 µM·h and the half-life was 22 h. The molecule further showed a Cmax in [6] of 2740 nM. The “treatment time sufficient to achieve maximal cytotoxicity” value in the data set with MDA-MB-468 cells was 3 to 6 h. The “interactions with other targets of the panel” value in [8] is given as “minimal”. The “stability in human plasma” value in [7] was “excellent stability”. Also, in data set [9], the “formation and growth of organoids” value is reported as “effectively suppressed”.
In turn, “(E)-2-(2-(1-(5-fluoropyridin-2-yl)ethylidene)hydrazineyl)-3-methyl-2,3-dihydrobenzo[d]thiazole [8b]” gave a negative-log IC50 (pIC50) in the data set on MCF7 cells (setting [10]) of less than 6.00.
The same measure, in the same setting: next, “methyl 6-((E)-1-(((E)-5,6-dichloro-1-methyl-1,3-dihydro-2H-benzo[d]imidazol-2-ylidene)hydrazineylidene)ethyl)nicotinate [6f]”: 8.54.

The pIC50 is the IC50 on a negative log10 scale, so that one unit is a factor of ten. The solubility is the concentration that dissolves in the medium under given conditions. Low readings indicate little dissolved substance, high ones much dissolved substance. By AUC(0-t) is commonly meant the area under the concentration-time curve up to a stated or last time point. Read a high AUC(0-t) as more exposure. In general, Cmax refers to the highest concentration seen after dosing. One may read the half-life as how long it takes for the measured level to halve. Higher therefore signals slow decline.

Source of the values: paper PMC11105966 (Journal of medicinal chemistry, 2024).
